Broadly, the CL/F is clearance divided by bioavailability, as obtained after extravascular dosing. One may read the EC50 as the concentration giving half of the maximal effect. In general, logD refers to the decadic logarithm of the distribution of all forms, ionised or not, between an organic phase and buffer at a given pH.

From ChEMBL document CHEMBL3797028, “Novel S1P1 receptor agonists - Part 4: Alkylaminomethyl substituted aryl head groups” (Eur J Med Chem, 2016) come the findings set out here.

Series [1] can be described thus: Apparent oral clearance in Wistar rat plasma at 1 to 10 mg/kg administered through gavage by LC-MS/MS analysis. In kind it is ADME, organism-based. In outline: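 Male Wistar rats received a single oral gavage dose of compound dissolved in DMSO and added to 7.5% succinylated gelatine in water (final 5% DMSO). EDTA plasma was spun at 3000 g for 10 min at 4 °C and analysed by LC-MS/MS after protein precipitation. Oral clearance was estimated from the plasma concentration–time data. In vivo intrinsic clearance used the well-stirred liver model, assuming complete absorption.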

The nature of series [2]: Selectivity ratio of EC50 for human recombinant S1PR3 expressed in CHO cell membranes to EC50 for human recombinant S1PR1 expressed in CHO cell membranes. In kind it is cell-based. The procedure, abridged:
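Compound and membranes are pre-incubated 30 min at rt, then incubated 1 h at rt, filtered and counted. EC50 is the concentration giving 50% of S1P-defined specific binding, as the geometric mean of ≥3 independent duplicate runs. Ratio = EC50 S1PR3/EC50 S1PR1.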

Series [3] is described as follows: Ratio of total drug level in brain to plasma in Wistar rat at 10 mg/kg administered as single dose through oral gavage after 2 hrs. In kind it is ADME, organism-based. The note with it: read-out: BPR. The procedure, abridged:
(§1)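 Male Wistar rats (n = 2 per timepoint) were dosed orally at 10 mg/kg. At 2, 6 and 24 h they were anaesthetised with 5% isoflurane and sacrificed, and blood was taken for plasma. The brain was perfused via the carotid with 10 mL 0.9% NaCl, removed, and homogenised in an equal volume of ice-cold 0.1 M Na-phosphate pH 7.4. Samples were assayed by LC-MS/MS against blank-brain calibration. Brain/plasma ratio was calculated from these values, reported as the mean of 2.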

For series [4], the species on record is Rattus norvegicus. Briefly: Intrinsic clearance in rat liver microsomes scaled to body weight. The settings on record: in vitro. A general note: Liver microsomes are vesicles of endoplasmic reticulum, rich in cytochrome P450 enzymes.
A short description of series [5]: Plasma concentration in Wistar rat at 10 mg/kg administered as single dose through oral gavage after 24 hrs by LC-MS/MS analysis. The format is ADME, organism-based. In outline:
(§2)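 Single oral gavage dose to male Wistar rats in DMSO/7.5% succinylated gelatine (final 5% DMSO). Blood was drawn into EDTA at the lymphocyte-count timepoints. Plasma was prepared at 3000 g for 10 min at 4 °C and analysed by LC-MS/MS after protein precipitation.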

The next series concerns Plasma. Description: Plasma concentration in Wistar rat at 1 mg/kg administered as single dose through oral gavage after 72 hrs by LC-MS/MS analysis. In kind it is ADME, organism-based. The note with it: in vivo, BLD = below limit of detection. The procedure, abridged: as §2
A further series relates to Liver microsome. Description: Unbound fraction corrected apparent intrinsic clearance in Wistar rat liver microsomes at 1 uM after 2.5 to 15 mins by LC-MS/MS analysis in presence of NADPH. The format is ADME. The procedure, abridged:
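Apparent CLint was measured by microsomal substrate depletion: 1 uM start, 0.5 mg/mL rat liver microsomes, pH 7.4, 37 °C, NADPH-regenerating system, sampling 0–15 min, LC-MS/MS. It was then divided by the unbound microsomal fraction, which was determined by rapid equilibrium dialysis of 1 mg/mL microsomes for 6 h at 37 °C.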

Series [6] in a line: Ratio of total drug level in brain to plasma in Wistar rat at 10 mg/kg administered as single dose through oral gavage after 24 hrs. The note with it: read-out: BPR. In kind it is ADME, organism-based. The procedure, abridged:
as §1

The nature of series [7]: Total plasma concentration in Wistar rat at 10 mg/kg administered as single dose through oral gavage after 24 hrs by LC-MS/MS analysis. The format is ADME, organism-based. In outline: as §1
Series [8] has as its system Rattus norvegicus. Briefly: Change in circulating lymphocyte count in Wistar rat at 10 mg/kg administered as single dose through oral gavage after 6 hrs relative to control. In kind it is functional. The procedure, abridged:
(§3)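 Male Wistar rats (RccHan:WIST; n = 6) were given a single oral gavage dose of compound in DMSO plus 7.5% succinylated gelatine (final 5% DMSO). Blood lymphocytes were counted just before dosing and at later timepoints. Percent change was calculated per animal relative to the pre-dose value and compared with a vehicle-treated group, reported as the mean. A ±15% change was treated as baseline, and a reduction of about 60% or more as maximal.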

The subject of series [9] is Rattus norvegicus. Description: Change in circulating lymphocyte count in Wistar rat at 1 mg/kg administered as single dose through oral gavage after 24 hrs relative to control. In kind it is functional. In outline: as §3
Series [10] concerns Rattus norvegicus. Briefly: Change in circulating lymphocyte count in Wistar rat at 3 mg/kg administered as single dose through oral gavage after 3 hrs relative to control. In kind it is functional. The procedure, abridged: as §3
The nature of series [11]: Plasma concentration in Wistar rat at 3 mg/kg administered as single dose through oral gavage after 24 hrs by LC-MS/MS analysis. In kind it is ADME, organism-based. In outline:
as §2

The nature of series [12]: Plasma concentration in Wistar rat at 3 mg/kg administered as single dose through oral gavage after 3 hrs by LC-MS/MS analysis. The format is ADME, organism-based. The procedure, abridged: as §2
Series [13] has as its target Sphingosine 1-phosphate receptor 3 (Homo sapiens, UniProt Q99500). Briefly: Agonist activity at human recombinant S1PR3 expressed in CHO cell membranes assessed as [35S]GTPgammaS binding preincubated for 30 mins followed by [35S]GTPgammaS addition measured after 1 hr by topcount analysis. The format is functional. In outline:
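Membranes from CHO cells expressing recombinant human S1P1 or S1P3 were used. Buffer was 20 mM Hepes pH 7.4, 100 mM NaCl, 5 mM MgCl2, 0.1% fatty-acid-free BSA, 2.5% DMSO and 50 pM 35S-GTPgammaS. GDP was […] for S1P3. Compound was preincubated 30 min at rt, then incubated 1 h at rt with 35S-GTPgammaS. Bound label was collected by filtration and counted. Specific binding was taken against 10 uM S1P. EC50 was the 50%-of-specific-binding concentration, reported as the geometric mean of at least three independent duplicate runs.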
For orientation: GTPγS resists hydrolysis and so accumulates on activated G proteins.

The subject of series [14] is Rattus norvegicus. Briefly: Change in circulating lymphocyte count in Wistar rat at 1 mg/kg administered as single dose through oral gavage after 3 hrs relative to control. In kind it is functional. In outline:
as §3

The nature of series [15]: Total plasma concentration in Wistar rat at 10 mg/kg administered as single dose through oral gavage after 2 hrs by LC-MS/MS analysis. In kind it is ADME, organism-based. The procedure, abridged:
as §1

Series [16] can be described thus: Distribution coefficient, log D between 1-octonol and phosphate buffer at pH 7. The note with it: 1-octanol/phosphate buffer. In kind it is physicochemical. In outline:
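Partition was between 1-octanol and phosphate buffer at pH 7.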

A short description of series [17]: Plasma concentration in Wistar rat at 1 mg/kg administered as single dose through oral gavage after 3 hrs by LC-MS/MS analysis. In kind it is ADME, organism-based. In outline: as §2
Series [18] deals with Rattus norvegicus. Description: Change in circulating lymphocyte count in Wistar rat at 10 mg/kg administered as single dose through oral gavage after 96 hrs relative to control. In kind it is functional. The procedure, abridged: as §3
The nature of series [19]: Plasma concentration in Wistar rat at 3 mg/kg administered as single dose through oral gavage after 6 hrs by LC-MS/MS analysis. The format is ADME, organism-based. The procedure, abridged: as §2
A short description of series [20]: Total brain concentration in Wistar rat at 10 mg/kg administered as single dose through oral gavage after 24 hrs by LC-MS/MS analysis. In kind it is ADME, organism-based. The note with it: read-out: Drug uptake. The procedure, abridged:
as §1

The target of series [21] is Sphingosine 1-phosphate receptor 2 (Homo sapiens, UniProt O95136). Briefly: Agonist activity at S1PR2 (unknown origin).
Series [22] addresses Sphingosine 1-phosphate receptor 5 (Homo sapiens, UniProt Q9H228). Briefly: Agonist activity at S1PR5 (unknown origin).

Structures are written as SMILES. Some results are limits rather than exact numbers.

Sphingosine 1-phosphate receptor 3, sequence (Q99500 whole entry): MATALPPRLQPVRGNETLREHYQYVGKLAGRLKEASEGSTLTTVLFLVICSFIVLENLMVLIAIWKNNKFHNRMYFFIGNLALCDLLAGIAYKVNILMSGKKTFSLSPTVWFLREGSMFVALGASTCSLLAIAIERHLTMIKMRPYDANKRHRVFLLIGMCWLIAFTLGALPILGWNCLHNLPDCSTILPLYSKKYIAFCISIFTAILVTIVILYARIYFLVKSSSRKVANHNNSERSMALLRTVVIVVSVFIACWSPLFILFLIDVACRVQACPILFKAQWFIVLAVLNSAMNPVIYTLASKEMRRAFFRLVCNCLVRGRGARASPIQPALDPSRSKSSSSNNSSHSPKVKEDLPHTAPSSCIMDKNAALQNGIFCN
Sphingosine 1-phosphate receptor 2, sequence (O95136 whole entry): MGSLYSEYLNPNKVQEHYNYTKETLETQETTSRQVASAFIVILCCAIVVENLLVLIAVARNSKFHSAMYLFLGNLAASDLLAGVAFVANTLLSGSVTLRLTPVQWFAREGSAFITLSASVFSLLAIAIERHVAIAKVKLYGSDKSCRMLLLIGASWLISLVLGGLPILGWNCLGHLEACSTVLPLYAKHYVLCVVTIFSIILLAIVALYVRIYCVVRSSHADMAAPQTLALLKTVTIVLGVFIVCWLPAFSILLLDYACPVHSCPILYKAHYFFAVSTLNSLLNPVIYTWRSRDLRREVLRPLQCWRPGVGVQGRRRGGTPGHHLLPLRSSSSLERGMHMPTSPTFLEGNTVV
Sphingosine 1-phosphate receptor 5, sequence (Q9H228 whole entry): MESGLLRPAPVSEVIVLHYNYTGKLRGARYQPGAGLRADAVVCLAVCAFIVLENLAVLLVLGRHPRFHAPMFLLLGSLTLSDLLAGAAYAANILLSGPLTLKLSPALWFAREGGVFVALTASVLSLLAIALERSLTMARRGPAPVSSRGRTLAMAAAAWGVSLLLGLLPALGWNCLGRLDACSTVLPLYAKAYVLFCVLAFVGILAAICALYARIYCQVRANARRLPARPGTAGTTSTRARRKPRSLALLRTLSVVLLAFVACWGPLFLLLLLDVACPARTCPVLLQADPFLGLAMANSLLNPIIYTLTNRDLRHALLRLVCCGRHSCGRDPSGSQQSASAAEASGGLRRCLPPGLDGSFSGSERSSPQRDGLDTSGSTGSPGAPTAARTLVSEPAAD

`CCc1cc(-c2noc(-c3cc(C)c(CN(C)CC(C)C)s3)n2)cc(C)c1OC[C@@H](O)CNC(=O)CO`: the CL/F in series [1] amounted to 19 mL/min/kg. The Ratio EC50 in series [2] stood at 290. Moreover, in [3], the Kp at 2 h stood at 0.64. Also, the CL in the series filed under Rattus norvegicus [4] came to 25200 mL/min/kg. Also, the concentration at 24 h is 92 ng/mL in series [5], 66.5 ng/mL in [7], 25 ng/mL in series [11] and 776 ng/g in [20]. For the same compound, the Cp result in the series on Plasma was “BLD”. The CL free with Liver microsome came to 14000 µL/min/mg. Moreover, the Kp at 24 h in series [6] is 11.5. For the same compound, the Activity in the series on Rattus norvegicus [8] is listed as -77%; in the series on Rattus norvegicus [9], 4%; in the series with Rattus norvegicus [10], -59%; with Rattus norvegicus [14], -33%; in the series with Rattus norvegicus [18], 4%. Moreover, the results for the concentration at 3 h in series [12] and in series [17] were 210 ng/mL and 67 ng/mL, respectively. In addition, the concentration giving a half-maximal response (EC50) in series [13] is 145 nM; in series [21], greater than 1000 nM; in [22], 753 nM. The same compound yielded a concentration at 2 h in series [15] of 783 ng/mL. For the same compound, in series [16], the logD is greater than 4.1. The concentration at 6 h in [19] amounted to 170 ng/mL.
